This passage reports APD75 and ERP results from ChEMBL document CHEMBL1125548, “Synthesis and pharmacological studies of N-substituted 6-[(2-aminoethyl)amino]-1,3-dimethyl-2,4(1H,3H)-pyrimidinediones, novel class III antiarrhythmic agents” (1992).

Experiment [1] concerns Canis familiaris. The experiment in a line: The percentage change of the duration of action potential at 75% repolarization was measured before and after the administration at 1.0 ug/mL. The class given is functional, Canis lupus familiaris. The method in brief:
(§1)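 Canine right-ventricular Purkinje fibers (mongrel dogs 7–11 kg, thiopental-anesthetized) superfused with Tyrode's (pH 7.5, 36 °C, gassed 95% O2/5% CO2). Compounds diluted from 1 mM water stock and added cumulatively. Readings taken 20 min after solution exchange. Result given as percent change in action potential duration.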

Experiment [2] relates to Canis familiaris. The experiment in a line: Percentage change of the duration of action potential at 75% repolarization was measured before and after the administration at 10.0 ug/mL. The experiment is classed as functional, Canis lupus familiaris. In a few lines: as §1
Experiment [3] has as its system Canis familiaris. As to the kind of experiment: The percentage change of the duration of action potential at 75% repolarization was measured before and after the administration at 3.0 ug/mL. The experiment is classed as functional, Canis lupus familiaris. The method in brief:
as §1

For experiment [4], the system named is Canis familiaris. The experiment in a line: The prolongation effect of the atrial and ventricular effective refractory period was measured before and after the administration at 0.3 mg/kg. The class given is functional, Canis lupus familiaris, Cardiac atrium. The method in brief:
(§2)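 In vivo, mongrel dogs of either sex (7–13 kg), anesthetized with pentobarbital sodium 30 mg/kg iv. Left femoral artery cannulated for arterial pressure, femoral vein for drug dosing. Effective refractory period measured before and after administration.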

Experiment [5] concerns Canis familiaris. As to the kind of experiment: The prolongation effect of the atrial and ventricular effective refractory period was measured before and after the administration at 3 mg/kg. The experiment is classed as functional, Canis lupus familiaris, Cardiac atrium. In a few lines:
as §2

Experiment [6] deals with Canis familiaris. The experiment in a line: The prolongation effect of the atrial and ventricular effective refractory period was measured before and after the administration at 1.0 mg/kg.

Consider `CSc1ccc(OCCCN2CCN(c3cc(=O)n(C)c(=O)n3C)CC2)cc1.Cl`, for which the results for the APD75 in experiment [1], in experiment [2] and in experiment [3] were 4%, 25% and 13%, respectively. Further, the values for the ERP in experiment [4], in experiment [5] and in experiment [6] were 0%, 15.4% and 7.7%, respectively.
